Data published in the RNAGym collection of RNA variant scans (doi:10.1126/science.aae0568).
Variants at the floor of the assay were thinned out.

B1: tRNA (parent)
chain: GUUCCGUUGGCGUAAUGGUAACGCGUCUCCCUCCUAAGGAGAAGACUGCGGGUUCGAGUCCCGUACGGAACG

Variants of: B1
Assay: yeast fitness relative to wild type (ratio to wild type); higher = fitter; tRNA-Arg(CCU), competitive growth, 37 C, YPD
In short: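 A pool of Saccharomyces cerevisiae strains, each with a tRNA-Arg(CCU) gene variant at the native genomic locus, was competed in YPD at 37°C for 24 hours across six parallel replicates. The variants had been chemically synthesised at a 3% per-site mutation rate over 69 sites, and gene amplicons before and after competition were read by 100-nucleotide paired-end sequencing. Darwinian fitness relative to wild type rested on changes in genotype frequencies. Genotypes required ≥ 100 starting reads, and estimates < 0.5 were set to 0.5.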

Variant	yeast fitness
GUUCCGUUGGCGUAAUGGUAACGUGUCUCCAUCCUAAGGAGAAGACUGCGGGUUCCAGUCCCGUACGGAACG [C24U C31A G56C]	0.544
GUUCCGUUGGCGCAAUAGUAAAGCAUCUCCCUCCUAAGGAGAAGACUGCGGGUUCGAGUCCCGUACGGAACG [U13C G17A C22A G25A]	≤ 0.5
GUUCCGUUGGCGUAAUGGUAAAGCGUCUCCCUCCUAAGGAGAAGACUGCGGGUUCGAGUCCCCUCCGGAACG [C22A G63C A65C]	≤ 0.5
GUUACGUUGGAGUAAUGGUAACGCGUCUCCCUGCUAAGGAGAAGACUGCGGGUUCGCGUCGCGUACGGAACG [C4A C11A C33G A57C C61G]	0.534
GUCCCGUUGGAGUAAUGGUAACGUGUCUCCCUCCUAAGGAGGAGACUGCGGGUUCGAGUCCCAUACGGAACG [U3C C11A C24U A42G G63A]	≤ 0.5
GUUCCGUUGGCGUAAUGGUAACGCGUCUCCCUCCUAAGGCGAAGACUGCGAGUUCGAGUCUCGUACGGCACG [A40C G51A C61U A69C]	0.618
GUUCCGUUGGUGUAAUGGUAACGCGUCUCCCUCCUAAGGAGAAGACUGCGGGUUAGAGUCCCGUAAGGAACG [C11U C55A C66A]	≤ 0.5
GUUCCGUUGGCGUAAUGGUAAUGCGUCUCUCUUCUAAGGAGAAGCCUGCGGGUUCGAGUCCCGUAUGGAACG [C22U C30U C33U A45C C66U]	≤ 0.5
GUUUCGUUGGCGUAAUGCUAACGCGUCUCCCUCCUAAGGAGAAGACUGCGGGUUCGCGUCCCGUACGGAACG [C4U G18C A57C]	0.639
GCUCCGUUGGCGUAACGGUAACGCGUCUCCCUCCUAAGGAGAAGAGUGCGGGUUCGAGUCCGGUACGGAACG [U2C U16C C46G C62G]	≤ 0.5
GUUCCGUUGGCGUAAUGGUCACGCGUUUCCCUCGUAAGGAGAAGACUGCGGGUUCGAGUCUGGUACGGAACG [A20C C27U C34G C61U C62G]	0.616
GUUCCGUUGGGGUAAUGGUAACGCGUCUCCCUCCUAAGGAAAAGACUGCGGGCUCGAGUCCCGUACGGAACG [C11G G41A U53C]	≤ 0.5
GUUCCGUUGGCGUAAUGGUAACGCGUUUUCCUCCUAAGGAGAAGACUGCGGGUUAGAAUCCCGUACGGAACG [C27U C29U C55A G58A]	≤ 0.5
GUUCCGUUUGAGUAAUGGUAACGGGUCUCGCUCCUAAGGAGAAGACUGCGGGUUCGAGUCCCGUACGGAACG [G9U C11A C24G C30G]	≤ 0.5
GUUCCGUUGGCGUAAUGGUAAGGCGUCUCCCUCCUAAGAAGAAGACUGCGGGUUCGAGUCCCGUACCGAACG [C22G G39A G67C]	0.526
GUUCCGUUGGCGUAAUGGUAACGCGUCUUCCGCCUAAGGAGAAGACUGCGGGUUCGAGUCCCGUACGGAACG [C29U U32G]	0.686
GUUCCGUUGGCGUAAUGGUAACGCGUCUCCCUCCUAAGGAGACGACUGCGGGUUCGAGUCCCGUACGUAACG [A43C G68U]	0.868
GUUCCGUUGGCGUAAUGGUAACGCGUCUCCCUCCUAAGGAGAAGGCCGCGGGUUCGAGUCCAGUUAGGAACG [A45G U47C C62A A65U C66A]	≤ 0.5
GUUCCGUUGGCGUAAUGGUAACGCGUCUCCCUACUAACGAGAGGACUGCGGGUUCGAGUCCCGUACGGAACG [C33A G38C A43G]	≤ 0.5

Variant	yeast fitness
GUUCCGUUGGCAUAUUGGUACCGCGUCUCCCUCCUAAGGAGAAGACAGCGGGUUCGAGUCCCGUACGGAACG [G12A A15U A21C U47A]	≤ 0.5
GUUCCGUUGGCGUAAUGGUAAAGCGUCUCCCCCCUACGGAGAAGACUGCGGGUUCGAGUCCCGUGCGGAACG [C22A U32C A37C A65G]	≤ 0.5
GUUCCGUUGGCGUAAUGGUAACGCGUCUCCUUCCUAAGGAGACGACUGCGGGUUCGAGUCCCGUACGGCACG [C31U A43C A69C]	0.902
GUUCCGUUGGCGUAAUGGUAACGCAUCACCCUCCUAAGGAGAAGACUGCGGGUUCGAGUCUCGUACCGAACG [G25A U28A C61U G67C]	≤ 0.5
GUUCCGUUGGCGUAAUGGUAACGCGUCUCCCUCCUCAGGAGAAGACUGCGGGUUCGCGUCCCGUACGGAGCG [A36C A57C A70G]	0.552
GUUCCAUUGGCGUAAUGGUAACGCCUCUCCCUCCUAAGGAGAAGACUCCGGGUUCGAGUCCCGUACGGAACG [G6A G25C G48C]	0.654
GUUCCGUUGGCGUAAUGGUAGCGCGUCUCCCUCCUAAGGAGAAGACUGCGGGUUCGAGUCCCGUACGGUACG [A21G A69U]	1.07
GUUCCGUUGGAGUAAUGGUAACGCGUCUCCCUCAUAAGGAGAAGACAGCGGGUUCGAGUCGCGUACGGAACG [C11A C34A U47A C61G]	≤ 0.5
GUUCUGUUGGCGUAAUGCUAAUGCGUCUCCCUCCUAAGGAGAAGACUGCAGGUCCGAGUCCCGUACGGAACG [C5U G18C C22U G50A U54C]	≤ 0.5
GUUCCGUUGGCGUAAUGGUAACGCGUCUCGCUCCUAAGGAGAAGACAGCCGGUUCGAGUCCCGUGCGCAACG [C30G U47A G50C A65G G68C]	≤ 0.5
GUUCGGUUGGCGUAAUGGUUACGCGUCUCUCUCCUAAGGAGAAGACUGCGGGUUCGAGUCCCGUACGGAACG [C5G A20U C30U]	≤ 0.5
GUUCCGUUGGGGUAAUGGUAACGCGUGUCCCUCCUAAGGAGCAGCCUGCGGGUUCGAGUCCCGUACGGAACG [C11G C27G A42C A45C]	≤ 0.5
GUUCCGUUGGCGUAAUGGUAACGCGUCUCCCGCCUUAGGAGAAGACUGCGGGUUCGAGCCCCGUACGGAACG [U32G A36U U59C]	≤ 0.5
GUUCCGGUGGCGUAAUGGUAACGCCUCUCCCUCCUAAGGAGAAGACUGCGGGUUCAAGUCCCGUACGGAACG [U7G G25C G56A]	0.697
GAUCCGUUAGCGAAAUGGUAACGAGUCUCCCUCCUAAGGAGGAGACUGCGGGUUUGAGUCCCGUACGGACCG [U2A G9A U13A C24A A42G C55U A70C]	≤ 0.5
GAUCCGUUGGCGUAAUGGUAACGCGUCUGCCUCCUAAGGAGAAGACUGCGGGUUCGAAUCCCGUACGGAACG [U2A C29G G58A]	≤ 0.5
GUUCCGUUGCCGUAAUGGUAACGCGUCUCCCCACUAAGGAGAAGACUGCGGGUUCGAGUCCCGUACGGAACG [G10C U32C C33A]	≤ 0.5
GUCCCGUUGGCGUAAUGGUAACGCGUCUGCCUCCUAAGGAGAACACUGGGGGUUCGCGUCCCGUACGGAACG [U3C C29G G44C C49G A57C]	≤ 0.5
GUUCCGUUGACAUAAUGGUAACGCGUCUCCCUCCUAAGGAGAAGACUGCGGGUUCGAGUCCCGUACGCAACG [G10A G12A G68C]	≤ 0.5
